Experiments:
Human betaherpesvirus 5 [1] = test: Antiviral activity against HCMV Davis infected in human HEL cells assessed inhibition of virus-induced cytopathicity after 7 days postinfection; type: functional, organism-based; conditions: Human betaherpesvirus 5, Davis, 168 h
Outline: (§1)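 HEL fibroblasts were infected at 100 PFU. After 2 h, residual virus was removed and medium with test compound was added at several concentrations, in duplicate. Cells were incubated 7 days at 37 °C, fixed with ethanol and stained with Giemsa.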

Human alphaherpesvirus 3 [2] = test: Antiviral activity against thymidine kinase expressing Varicella zoster virus Oka infected in human HEL cells assessed reduction in viral plaque formation; type: functional, organism-based; conditions: Human alphaherpesvirus 3, Oka
Outline: (§2)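 Confluent HEL cell monolayers were inoculated with VZV at 20 PFU per well. Residual virus was removed after 2 h, and compound was added at varying concentrations, in duplicate.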

Human alphaherpesvirus 3 [3] = test: Antiviral activity against thymidine kinase deficient Varicella zoster virus 07/1 infected in human HEL cells assessed reduction in viral plaque formation; type: functional, organism-based; conditions: Human alphaherpesvirus 3, HEL; outline: as §2
[4] = Cytotoxicity against human HEL cells assessed as morphological alteration after 3 days; type: cell-based
Outline: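 HEL cultures were examined under the microscope. MCC was recorded as the compound concentration causing a microscopically detectable alteration of normal cell morphology.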

[5] = Cytotoxicity against human HEL cells assessed as reduction of growth after 3 days; type: cell-based
Outline: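 HEL cells were seeded at 5 × 10³ cells/well and grown 24 h before compound was added at different concentrations. After 3 days at 37 °C, cells were counted with a Coulter counter. CC50, the concentration halving growth relative to untreated controls, was read from plots of cell number (% of control) against concentration.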

Human betaherpesvirus 5 [6] = test: Antiviral activity against HCMV AD169 infected in human HEL cells assessed inhibition of virus-induced cytopathicity after 7 days postinfection; type: functional, organism-based; conditions: Human betaherpesvirus 5, AD169, HEL, 168 h; outline: as §1
Human betaherpesvirus 5 [7] = test: Antiviral activity against wild type HCMV AD169 infected in HEL cells assessed as inhibition of virus-induced cytopathicity; type: functional, organism-based; conditions: Human betaherpesvirus 5, AD169, HEL
Outline: (§3)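 HEL fibroblast cultures infected at 100 PFU input. After 2 h, residual virus was removed and compound-containing medium was added at varying concentrations, in duplicate. Cells were incubated 7 days at 37 °C, ethanol-fixed and Giemsa-stained, and cytopathicity was scored microscopically.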

Human betaherpesvirus 5 [8] = test: Antiviral activity against ganciclovir-resistant HCMV AD169 clone 4 infected in HEL cells assessed as inhibition of virus-induced cytopathicity; type: functional, organism-based; conditions: Human betaherpesvirus 5, AD169, HEL
Human betaherpesvirus 5 [9] = test: Antiviral activity against cidofovir HCMV AD169 clone 5 infected in human HEL cells assessed as inhibition of virus-induced cytopathicity; type: functional, organism-based; conditions: Human betaherpesvirus 5, AD169, HEL
Human betaherpesvirus 5 [10] = test: Antiviral activity against PMEDAP-resistant HCMV AD169 clone 4 infected in HEL cells assessed as inhibition of virus-induced cytopathicity; type: functional, organism-based; conditions: Human betaherpesvirus 5, AD169, HEL
Human betaherpesvirus 5 [11] = test: Antiviral activity against foscarnet-resistant HCMV AD169 clone C infected in HEL cells assessed as inhibition of virus-induced cytopathicity; type: functional, organism-based; conditions: Human betaherpesvirus 5, AD169, HEL
Human betaherpesvirus 5 [12] = test: Antiviral activity against HPMPA-resistant HCMV AD169 clone 2 mutant infected in HEL cells assessed as inhibition of virus-induced cytopathicity; type: functional, organism-based; conditions: Human betaherpesvirus 5, AD169, HEL
Human betaherpesvirus 5 [13] = test: Antiviral activity against wild type HCMV Davis infected in HEL cells assessed as inhibition of virus-induced cytopathicity; type: functional, organism-based; conditions: Human betaherpesvirus 5, Davis; outline: as §3
Human betaherpesvirus 5 [14] = test: Antiviral activity against acyclovir-resistant HCMV AD169 clone 1 infected in HEL cells assessed as inhibition of virus-induced cytopathicity; type: functional, organism-based; conditions: Human betaherpesvirus 5, AD169, HEL

| SMILES | EC50 (Human betaherpesvirus 5 [1]) [µM] | EC50 (Human alphaherpesvirus 3 [2]) [µM] | EC50 (Human alphaherpesvirus 3 [3]) [µM] | MCC at 72 h [4] [µM] | CC50 at 72 h [5] [µM] | EC50 (Human betaherpesvirus 5 [6]) [µM] | EC50 (Human betaherpesvirus 5 [7]) [µM] | EC50 (Human betaherpesvirus 5 [8]) [µM] | EC50 (Human betaherpesvirus 5 [9]) [µM] | EC50 (Human betaherpesvirus 5 [10]) [µM] | EC50 (Human betaherpesvirus 5 [11]) [µM] | EC50 (Human betaherpesvirus 5 [12]) [µM] | EC50 (Human betaherpesvirus 5 [13]) [µM] | EC50 (Human betaherpesvirus 5 [14]) [µM] |
| --- | --- | --- | --- | --- | --- | --- | --- | --- | --- | --- | --- | --- | --- | --- |
| CCC1(Cc2ccccc2)OS(=O)(=O)C=C1OCc1ccc(C(F)(F)F)cc1 (racemic) | 8 | 7.7 | 6.7 | ≥ 16 | 99 | 12 |  |  |  |  |  |  |  |  |
| CCC1(Cc2ccccc2)OS(=O)(=O)C=C1OCCCCc1ccccc1 (racemic) | 7.8 | 6.2 | > 20 | ≥ 20 | 99 | > 3.2 |  |  |  |  |  |  |  |  |
| CCC1(Cc2ccccc2)OS(=O)(=O)C=C1OCCCCCCc1ccccc1 (racemic) | 6.4 | 8.7 | 8.4 | ≥ 20 | < 200 | < 3.2 |  |  |  |  |  |  |  |  |
| O=S1(=O)C=C(OCc2ccccc2)C2(CCc3ccccc3C2)O1 (racemic) | > 80 | 80 | > 16 | ≥ 80 | 131 | > 400 |  |  |  |  |  |  |  |  |
| CC1(Cc2ccccc2)OS(=O)(=O)C=C1OCc1ccccc1 (racemic) | > 200 | 306 | > 400 | > 400 | 68 | > 200 |  |  |  |  |  |  |  |  |
| C=CCOC1=CS(=O)(=O)OC1(CC)Cc1ccccc1 (racemic) | > 400 | > 16 | > 16 | 80 | > 200 | > 400 |  |  |  |  |  |  |  |  |
| CCC1(Cc2ccccc2)OS(=O)(=O)C=C1OCC(=O)OC (racemic) | > 400 | > 400 | > 400 | > 400 | > 200 | > 400 |  |  |  |  |  |  |  |  |
| CCC1(Cc2ccccc2)OS(=O)(=O)C=C1OCc1ccc(Cl)c(Cl)c1 (racemic) | 7.2 | > 3.2 | > 3.2 | ≥ 20 | 36.7 | 6.5 |  |  |  |  |  |  |  |  |
| CCC1(Cc2ccccc2)OS(=O)(=O)C=C1OCCCc1ccccc1 (racemic) | 8.7 | > 3.2 | 6.5 | ≥ 20 | 133 | 9 |  |  |  |  |  |  |  |  |
| CCC1(Cc2ccccc2)OS(=O)(=O)C=C1OC(=O)c1ccccc1 (racemic) | 179 | > 400 | > 400 | > 400 | > 200 | > 400 |  |  |  |  |  |  |  |  |
| CCC1(Cc2ccccc2)OS(=O)(=O)C=C1OC(c1ccccc1)c1ccccc1 (racemic) | > 400 | > 80 | > 80 | ≥ 80 | > 200 | > 400 |  |  |  |  |  |  |  |  |
| CCC1(Cc2ccccc2)OS(=O)(=O)C=C1OCc1ccc(Br)cc1 (racemic) | 6 | 8.3 | 6.3 | 80 | 171 | 10 |  |  |  |  |  |  |  |  |
| Nc1nc2c(ncn2COCCO)c(=O)[nH]1 [ACYCLOVIR] |  | 1.1 | 72 | > 200 | 733 |  | 15 |  |  |  |  |  |  |  |
| O=c1[nH]c(=O)n([C@H]2C[C@H](O)[C@@H](CO)O2)cc1/C=C/Br [BRIVUDINE] |  | 0.015 | 140 | > 150 | 600 |  |  |  |  |  |  |  |  |  |
| Nc1ccn(C[C@@H](CO)OCP(=O)(O)O)c(=O)n1 [CIDOFOVIR] | 0.5 |  |  | > 150 | 74 | 0.3 | 0.076 | 0.74 | 1 | 0.092 | 0.045 | 0.55 | 0.069 | 0.095 |
| O=C(O)P(=O)(O)O [FOSCARNET] |  |  |  |  |  |  | 13 | 20 | 11 | 63 | 95 | 13 | 11 | 35 |
| Nc1nc2c(ncn2COC(CO)CO)c(=O)[nH]1 [GANCICLOVIR] | 3.6 |  |  | > 400 | 134 |  | 0.7 | 4.3 | 4 | 3.5 |  | 1.2 | 0.66 | 0.69 |
| Nc1nc(N)c2ncn(CCOCP(=O)(O)O)c2n1 [PMEDAP] |  |  |  |  |  |  | 8.4 | 1.9 | 3.5 | 37 | 25 | 0.82 | 7.7 | > 50 |
